# ChEMBL document CHEMBL4689842, “EUbOPEN Chemogenomics Library wave 1” (2021)
# Tested on: HEK-293T
# Experiment: Multiplex assay against HEK293T;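 on Population Tubulin-Different-Phenotype (%): share of the cells with healthy nuclei that show this phenotype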
# Assay type: toxicity, cell-based
# Settings: human
# In short: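 Live cells were stained at seeding with Hoechst33342, BioTracker Green Microtubule Cytoskeleton Dye, MitoTracker Red and Annexin V Alexa Fluor 680, then imaged on a CQ1 microscope at 37°C and 5% CO2 after compound addition. CellPathfinder machine-learning gating split cells into Hoechst high-intensity objects or normal cells. Normal cells were split into healthy, pyknosed or fragmented nuclei, and pyknosed cells into mitotic or apoptotic. Tubulin, mitochondrial-mass and membrane-permeability phenotypes are per cents of healthy-nucleus cells.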
# [1] = 12 h, 1 µM, compound concentration 1 uM, replicate 1
# [2] = 12 h, 1 µM, compound concentration 1 uM, replicate 2
# [3] = 12 h, 10 µM, compound concentration 10 uM, replicate 1
# [4] = 12 h, 10 µM, compound concentration 10 uM, replicate 2
# [5] = 24 h, 1 µM, compound concentration 1 uM, replicate 1
# [6] = 24 h, 1 µM, compound concentration 1 uM, replicate 2
# [7] = 24 h, 10 µM, compound concentration 10 uM, replicate 1
# [8] = 24 h, 10 µM, compound concentration 10 uM, replicate 2
# [9] = 48 h, 1 µM, compound concentration 1 uM, replicate 1
# [10] = 48 h, 1 µM, compound concentration 1 uM, replicate 2
# [11] = 48 h, 10 µM, compound concentration 10 uM, replicate 1
# [12] = 48 h, 10 µM, compound concentration 10 uM, replicate 2
smiles,measurement,setting,value
CCC(=O)O[C@]1(C(=O)SCF)[C@H](C)C[C@H]2[C@@H]3C[C@H](F)C4=CC(=O)C=C[C@]4(C)[C@@]3(F)[C@@H](O)C[C@@]21C [FLUTICASONE PROPIONATE],Population Apoptotic (%),[1],51%
same,Population Fragmented Nuclei (%),[1],10%
same,Population Healthy Nuclei (%),[1],33%
same,Population Hoechst High Intensity Objects (%),[1],11%
same,Population Membrane Permeable-Phenotype (%),[1],0%
same,Population Mitochondria Different-Phenotype (%),[1],87%
same,Population Mitotic Cells (%),[1],48%
same,Population Normal (%),[1],88%
same,Population Pyknosed Nuclei (%),[1],56%
same,Population Tubulin-Different-Phenotype (%),[1],52%
same,Total Cell Count,[1],253
same,Population Apoptotic (%),[2],9%
same,Population Fragmented Nuclei (%),[2],4%
same,Population Healthy Nuclei (%),[2],46%
same,Population Hoechst High Intensity Objects (%),[2],2%
same,Population Membrane Permeable-Phenotype (%),[2],7%
same,Population Mitochondria Different-Phenotype (%),[2],13%
same,Population Mitotic Cells (%),[2],90%
same,Population Normal (%),[2],97%
same,Population Pyknosed Nuclei (%),[2],48%
same,Population Tubulin-Different-Phenotype (%),[2],19%
same,Total Cell Count,[2],273
same,Population Apoptotic (%),[3],68%
same,Population Fragmented Nuclei (%),[3],11%
same,Population Healthy Nuclei (%),[3],32%
same,Population Hoechst High Intensity Objects (%),[3],15%
same,Population Membrane Permeable-Phenotype (%),[3],1%
same,Population Mitochondria Different-Phenotype (%),[3],89%
same,Population Mitotic Cells (%),[3],31%
same,Population Normal (%),[3],84%
same,Population Pyknosed Nuclei (%),[3],56%
same,Population Tubulin-Different-Phenotype (%),[3],78%
same,Total Cell Count,[3],203
same,Population Apoptotic (%),[4],25%
same,Population Fragmented Nuclei (%),[4],4%
same,Population Healthy Nuclei (%),[4],27%
same,Population Hoechst High Intensity Objects (%),[4],6%
same,Population Membrane Permeable-Phenotype (%),[4],8%
same,Population Mitochondria Different-Phenotype (%),[4],54%
same,Population Mitotic Cells (%),[4],74%
same,Population Normal (%),[4],93%
same,Population Pyknosed Nuclei (%),[4],68%
same,Population Tubulin-Different-Phenotype (%),[4],60%
same,Total Cell Count,[4],187
same,Population Apoptotic (%),[5],59%
same,Population Fragmented Nuclei (%),[5],10%
same,Population Healthy Nuclei (%),[5],41%
same,Population Hoechst High Intensity Objects (%),[5],17%
same,Population Membrane Permeable-Phenotype (%),[5],6%
same,Population Mitochondria Different-Phenotype (%),[5],68%
same,Population Mitotic Cells (%),[5],40%
same,Population Normal (%),[5],82%
same,Population Pyknosed Nuclei (%),[5],48%
same,Population Tubulin-Different-Phenotype (%),[5],40%
same,Total Cell Count,[5],273
same,Population Apoptotic (%),[6],7%
same,Population Fragmented Nuclei (%),[6],3%
same,Population Healthy Nuclei (%),[6],67%
same,Population Hoechst High Intensity Objects (%),[6],1%
same,Population Mitochondria Different-Phenotype (%),[6],12%
same,Population Mitotic Cells (%),[6],92%
same,Population Normal (%),[6],98%
same,Population Pyknosed Nuclei (%),[6],29%
same,Population Tubulin-Different-Phenotype (%),[6],22%
same,Total Cell Count,[6],322
same,Population Apoptotic (%),[7],61%
same,Population Fragmented Nuclei (%),[7],15%
same,Population Healthy Nuclei (%),[7],33%
same,Population Hoechst High Intensity Objects (%),[7],15%
same,Population Membrane Permeable-Phenotype (%),[7],0%
same,Population Mitochondria Different-Phenotype (%),[7],80%
same,Population Mitotic Cells (%),[7],38%
same,Population Normal (%),[7],84%
same,Population Pyknosed Nuclei (%),[7],50%
same,Population Tubulin-Different-Phenotype (%),[7],67%
same,Total Cell Count,[7],237
same,Population Apoptotic (%),[8],44%
same,Population Fragmented Nuclei (%),[8],11%
same,Population Healthy Nuclei (%),[8],44%
same,Population Hoechst High Intensity Objects (%),[8],3%
same,Population Membrane Permeable-Phenotype (%),[8],8%
same,Population Mitochondria Different-Phenotype (%),[8],43%
same,Population Mitotic Cells (%),[8],55%
same,Population Normal (%),[8],96%
same,Population Pyknosed Nuclei (%),[8],44%
same,Population Tubulin-Different-Phenotype (%),[8],53%
same,Total Cell Count,[8],226
same,Population Apoptotic (%),[9],50%
same,Population Fragmented Nuclei (%),[9],14%
same,Population Healthy Nuclei (%),[9],50%
same,Population Hoechst High Intensity Objects (%),[9],14%
same,Population Membrane Permeable-Phenotype (%),[9],2%
same,Population Mitochondria Different-Phenotype (%),[9],34%
same,Population Mitotic Cells (%),[9],50%
same,Population Normal (%),[9],85%
same,Population Pyknosed Nuclei (%),[9],35%
same,Population Tubulin-Different-Phenotype (%),[9],28%
same,Total Cell Count,[9],348
same,Population Apoptotic (%),[10],9%
same,Population Fragmented Nuclei (%),[10],4%
same,Population Healthy Nuclei (%),[10],81%
same,Population Hoechst High Intensity Objects (%),[10],2%
same,Population Membrane Permeable-Phenotype (%),[10],5%
same,Population Mitochondria Different-Phenotype (%),[10],3%
same,Population Mitotic Cells (%),[10],90%
same,Population Normal (%),[10],97%
same,Population Pyknosed Nuclei (%),[10],13%
same,Population Tubulin-Different-Phenotype (%),[10],23%
same,Total Cell Count,[10],621
same,Population Apoptotic (%),[11],67%
same,Population Fragmented Nuclei (%),[11],15%
same,Population Healthy Nuclei (%),[11],51%
same,Population Hoechst High Intensity Objects (%),[11],12%
same,Population Membrane Permeable-Phenotype (%),[11],10%
same,Population Mitochondria Different-Phenotype (%),[11],60%
same,Population Mitotic Cells (%),[11],32%
same,Population Normal (%),[11],87%
same,Population Pyknosed Nuclei (%),[11],33%
same,Population Tubulin-Different-Phenotype (%),[11],55%
same,Total Cell Count,[11],278
same,Population Apoptotic (%),[12],28%
same,Population Fragmented Nuclei (%),[12],7%
same,Population Healthy Nuclei (%),[12],74%
same,Population Hoechst High Intensity Objects (%),[12],5%
same,Population Membrane Permeable-Phenotype (%),[12],9%
same,Population Mitochondria Different-Phenotype (%),[12],22%
same,Population Mitotic Cells (%),[12],71%
same,Population Normal (%),[12],94%
same,Population Pyknosed Nuclei (%),[12],18%
same,Population Tubulin-Different-Phenotype (%),[12],52%
same,Total Cell Count,[12],330
